The record followed here is ChEMBL document CHEMBL3091410, “Enmein-type 6,7-seco-ent-kauranoids from Isodon sculponeatus” (J Nat Prod, 2013).

In experiment [1] the test system is SMMC-7721. Kind of experiment: Cytotoxicity against human SMMC7721 cells after 48 hrs by MTS assay. It counts as functional, cell-based. The note with it: SMMC-7721, 48 h. In outline: (§1)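 Lines obtained from ATCC, grown in RPMI-1640 or DMEM with 10% FBS at 37 °C, 5% CO2. Adherent cells seeded at 1 × 10^5 cells/mL and allowed to attach 12 h; suspension cells seeded just before dosing. Range of concentrations tested in triplicate for 48 h. MTS then added for 4 h at 37 °C, cells lysed in 20% SDS-50% DMF, OD read at 490 nm. IC50 by Reed and Muench method.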
On the technique in general: Tetrazolium assays rely on reduction of a dye to a coloured formazan, in cell work by metabolically active cells.

Experiment [2] deals with MCF7. Briefly: Cytotoxicity against human MCF7 cells after 48 hrs by MTS assay. It counts as functional, cell-based. The following applies: MCF7, 48 h. In outline:
as §1

Experiment [3] relates to SW480. Briefly: Cytotoxicity against human SW480 cells after 48 hrs by MTS assay. The following applies: SW480, 48 h. In kind it is functional, cell-based. The essentials:
as §1

Experiment [4] concerns HL-60. Briefly: Cytotoxicity against human HL60 cells after 48 hrs by MTS assay. It counts as functional, cell-based. The note with it: HL-60, 48 h. In outline:
as §1

Experiment [5] deals with A549. Briefly: Cytotoxicity against human A549 cells after 48 hrs by MTS assay. In kind it is functional, cell-based. The note with it: A549, 48 h. The essentials:
as §1

For experiment [6], the system named is RAW264.7. Kind of experiment: Inhibition of LPS-stimulated NO production in mouse RAW264.7 cells after 18 hrs by Griess assay. It counts as functional, cell-based. The following applies: RAW264.7, 18 h. In outline:
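RAW264.7 macrophages, 2 × 10^5 cells/well in RPMI 1640 with 10% FBS, preincubated 24 h. Serial dilutions up to 25 μM (DMSO stock diluted in medium) given with 1 μg/mL LPS for 18 h. Supernatant mixed 1:1 with Griess reagent, in triplicate, 5 min; absorbance at 570 nm. Parallel MTS viability check under the same 18 h conditions.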
(In general: Griess reagent forms a coloured azo dye with nitrite.)

For experiment [7], the system named is SW480. Kind of experiment: Potency index, ratio of cisplatin IC50 to compound IC50 for human SW480 cells. In kind it is functional.

Some results are limits rather than exact numbers.

As usually defined, the IC50 is the concentration that inhibits the measured activity by half. Read a high IC50 as a need for much substance. Turning to `C=C1[C@@H]2CC[C@@H]3[C@](C2)(C(=O)O[C@H]2CCC(C)(C)[C@H]4[C@H](O)OC[C@@]243)[C@@H]1O`, the IC50 in experiment [1], in experiment [2], in experiment [3], in experiment [4] and in experiment [5] was over 40 µM in each case.

Regarding `C=C1C(=O)[C@]23C[C@H]1CC[C@H]2[C@@]12CO[C@@H](O)[C@@H]1C(C)(C)CC[C@@H]2OC3=O`, the 50% inhibitory concentration (IC50) in experiment [6] stood at 2.2 µM; in experiment [1], 3.5 µM; in experiment [2] it was 2.6 µM; in experiment [3], 1 µM; in experiment [4], 2.8 µM; in experiment [5], 3.2 µM. Also, in experiment [7], the “Ratio IC50” value was found to be 15.

In the case of `C=C1[C@H]2C[C@@]3(C(=O)O[C@H]4CCC(C)(C)[C@H]5[C@H](O)OC[C@@]45[C@@H]3[C@@H]3O[C@@H]32)[C@@H]1O`, the IC50 in experiment [1], in experiment [2], in experiment [3], in experiment [4] and in experiment [5] was over 40 µM throughout.

Take `C=C1[C@@H]2C=C[C@@H]3[C@](C2)(C(=O)O[C@H]2CCC(C)(C)[C@H]4[C@H](O)OC[C@@]243)[C@@H]1O`: the IC50 in experiment [1], in experiment [2], in experiment [3], in experiment [4] and in experiment [5] was over 40 µM in each case.

As to `C=C1[C@@H](O)[C@]23C[C@@]1(O)C[C@@H](O)[C@H]2[C@]12CO[C@@H]4OC[C@](C)(CC[C@@H]1OC3=O)[C@@H]42`, the IC50 in experiment [1], in experiment [2], in experiment [3], in experiment [4] and in experiment [5] was over 40 µM each time.

Turning to `CC1(C)[C@H](O)C[C@@H]2OC(=O)[C@@]34C[C@@H](C[C@@H](O)[C@H]3[C@]23CO[C@@H](O)[C@H]13)[C@](C)(O)C4=O`, the IC50 in experiment [1], in experiment [2], in experiment [3], in experiment [4] and in experiment [5] was over 40 µM each time.

Take `C=C1C(=O)[C@]23C[C@H]1CC[C@H]2[C@@]12CO[C@@H](O)[C@@H]1C(C)(C)[C@@H](O)C[C@@H]2OC3=O` [ENEMIN]: the concentration for half-maximal inhibition (IC50) in experiment [1], in experiment [2], in experiment [3], in experiment [4] and in experiment [5] was over 40 µM throughout.

As to `C=C1C(=O)[C@]23C[C@H]1C[C@H](O)[C@H]2[C@@]12CO[C@@H](O)[C@@H]1C(C)(C)CC[C@@H]2OC3=O` [EPINODOSIN], the IC50 in experiment [1], in experiment [2], in experiment [3], in experiment [4] and in experiment [5] was over 40 µM each time.

`C=C1C(=O)[C@]23C[C@H]1C[C@@H](O)[C@H]2[C@@]12CO[C@@H](O)[C@@H]1C(C)(C)CC[C@@H]2OC3=O` [NODOSIN]: the IC50 in experiment [6] is 18.4 µM; in experiment [1], 27 µM; in experiment [2] it was 23.5 µM; in experiment [3], 12.1 µM; in experiment [4], 15 µM; in experiment [5], over 40 µM.

Regarding `CC(=O)O[C@H]1C(=O)[C@@]2(C)[C@H]([C@H](OC(=O)c3ccccc3)[C@]3(O)C[C@H](OC(=O)[C@H](O)[C@@H](NC(=O)c4ccccc4)c4ccccc4)C(C)=C1C3(C)C)[C@]1(OC(C)=O)CO[C@@H]1C[C@@H]2O` [PACLITAXEL], the IC50 in experiment [1], in experiment [2], in experiment [3], in experiment [4] and in experiment [5] was under 0.008 µM in each case.

For the compound `C=C1C(=O)[C@]23C[C@H]1C[C@@H](O)[C@H]2[C@]12CO[C@@H]4OC[C@](C)(CC[C@@H]1OC3=O)[C@@H]42` [SCULPONEATIN A], the half-maximal inhibitory concentration (IC50) in experiment [6] was found to be 9.1 µM; in experiment [1], 15.2 µM; in experiment [2] it was 15 µM; in experiment [3], 3.5 µM; in experiment [4] it was 12.7 µM; in experiment [5], 17.1 µM.

With `C=C1[C@@H]2C[C@@H](O)[C@@H]3[C@](C2)(C(=O)O[C@H]2CC[C@@]4(C)CO[C@H]5OC[C@]23[C@H]54)[C@@H]1O` [SCULPONEATIN B], the half-maximal inhibitory concentration (IC50) in experiment [1], in experiment [2], in experiment [3], in experiment [4] and in experiment [5] was over 40 µM throughout.
